biological target: T1, Fe(3+)-Zn(2+) purple acid phosphatase (Phaseolus vulgaris, UniProt P80366); assay: Inhibition of red kidney bean PAP at pH 6.2
T1 sequence (P80366 whole entry): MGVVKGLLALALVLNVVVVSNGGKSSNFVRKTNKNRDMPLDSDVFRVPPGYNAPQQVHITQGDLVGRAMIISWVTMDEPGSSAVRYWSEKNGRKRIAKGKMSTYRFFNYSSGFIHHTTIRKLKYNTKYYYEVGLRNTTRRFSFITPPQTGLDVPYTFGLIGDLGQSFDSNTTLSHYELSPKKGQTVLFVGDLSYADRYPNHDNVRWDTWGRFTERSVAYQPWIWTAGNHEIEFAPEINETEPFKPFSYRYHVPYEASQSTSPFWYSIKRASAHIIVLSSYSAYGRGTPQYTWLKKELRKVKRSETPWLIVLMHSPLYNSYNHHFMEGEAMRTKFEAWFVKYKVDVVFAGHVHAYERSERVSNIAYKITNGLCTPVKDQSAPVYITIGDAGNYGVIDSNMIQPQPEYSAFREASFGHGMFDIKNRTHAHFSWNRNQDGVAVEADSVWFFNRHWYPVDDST
Summary of the method: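 Each enzyme was run at its own pH optimum: red kidney bean PAP at pH 6.2 and pig PAP at pH 4.9. IC50 values were determined experimentally. Separate inhibition constants were derived for binding to the free enzyme and to the enzyme–substrate complex.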

Question: How did the Ki turn out when `CCCCCCCCOC(c1cccc2ccccc12)P(=O)(O)O` (racemic) [(+/-)-naphthalen-1-yl(octyloxy)methylphosphonic acid] was run?
Answer: 50 µM

Question: With `CCCCCCOC(c1cccc2ccccc12)P(=O)(O)O` (racemic) [(+/-)-hexyloxy(naphthalen-1-yl)methylphosphonic acid] as the molecule, how does the Ki read?
Answer: 1470 µM

Question: With `CCCCCCCCCCOC(c1cccc2ccccc12)P(=O)(O)O` (racemic) [(+/-)-decyloxy(naphthalen-1-yl)methylphosphonic acid] as the molecule, how does the Ki read?
Answer: 4 µM

From BindingDB's records for doi:10.1016/j.bmcl.2008.10.125 (The University of Queensland, 2008)
